Yeast growth inh = reduces growth of yeast BB579 in restrictive medium; actives 0.51% (n = 140,000); S. cerevisiae BB579 growth, OD615, 48 h; inhibition, % at 10 µM;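 active means inhibition above a set limit, 3 SD over the mean compound inhibition, cut at about 44% in these data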
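Assay system: S. cerevisiae DeaD strain BB579 yeast. Medium: CSMM-D restrictive synthetic medium containing dextrose (glucose). Times: 4 h cell preincubation, 48 h compound exposure, 30 °C humidified. Signal: OD615 turbidity measurement. Benchmarks: positive control amphotericin B 10 µg/mL.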
RAM inhibit = blocks the yeast RAM network | S. cerevisiae dse1pr::URA3 reporter, 5-FOA growth OD615, 2 d; analog-sensitive cbk1-as2 kinase mutant strain | inhibition, % at 50 µM | actives 1.8% (n = 190,000) | AID 868;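 active means inhibition above a set limit, 3 SD over mean compound inhibition, cut at about 8.4% in these data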;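 further: 0% = DMSO-only wells with no growth and 100% = 10 µM 1-NA-PP1 full growth; inhibition rescues growth on 5-FOA so higher OD means more RAM inhibition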
Yeast life ext = extends the lifespan of yeast; AID 775; inhibition of the nicotinamide effect, % at 10 µM; S. cerevisiae growth with nicotinamide, OD615; deaD strain in restrictive glucose medium; actives 0.68% (n = 130,000);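 active means inhibition above a set limit, placed 3 SD over the median of all compounds, cut at about 26% in these data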;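 further: 0% = nicotinamide-treated wells and 100% = cells grown without nicotinamide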
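System: Modified budding yeast, DeaD strain | Buffer or medium: Restrictive glucose medium | Also added: 1.5 mM nicotinamide | Doses: 10 µM single point, 0.25% DMSO | Schedule: 48 h compound exposure at 30 °C, humidified | Detection: Absorbance at 615 nm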
SDO1 yeast rescue = restores growth of sdo1-depleted yeast; actives 0.21% (n = 140,000); AID 817; S. cerevisiae sdo1-depleted JHY4D growth rescue, OD600 30 h; active compounds read high; pdr5 snq2 efflux-pump mutant strain; z-score at 10 µM;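 active means z-score above 3 at both the 24 hr and the 30 hr optical density reads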;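 further: z-score against mean and SD of all compound wells on the same plate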
RAM efflux-def = RAM network inhibition, efflux-deficient strain | shares compounds with RAM inhibit | S. cerevisiae efflux-deficient reporter strain, 5-FOA growth OD615, 2 days | max inhibition, % | 1,200 tested, under 10 active; call rule not given here;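 further: plate controls were vehicle for no effect and reference inhibitor for full effect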
The depositor's hits bear a star; x = not tested or not shown. Sampled rows, rich in hits. Any-hit rate of the full collection: about 2.7%.

SMILES | Yeast growth inh | RAM inhibit | Yeast life ext | SDO1 yeast rescue | RAM efflux-def
CC(C)c1ccc(/C=C(\c2nc3ccccc3[nH]2)S(=O)(=O)c2ccccc2)cc1 | -47 | 19* | 6 | -1.8 | 3
Cc1ccc(SCC(=O)Nc2cc([N+](=O)[O-])ccc2O)cc1 | x | 6 | x | x | x
Cc1ccc(-c2nc3cccnc3s2)cc1NS(=O)(=O)c1ccc2c(c1)OCCO2 | -9 | 13* | -10 | -2.8 | 2
Cc1ccc(OCC(O)Cn2c3ccccc3c3ccccc32)cc1 (stereo not drawn) | -60 | 12* | -17 | -1.2 | 2
O=[N+]([O-])c1cccc(N2Cc3ccccc3C2)c1 | x | 5 | x | x | x
COc1ccc(OC)c(NC(=O)COC(=O)Cc2ccc(-c3ccccc3)cc2)c1 | -46 | 14* | 3 | -0.55 | 3
Cc1noc(NS(=O)(=O)c2ccc(N/C=C\C(=O)c3cccs3)cc2)c1C | x | 12* | x | x | 6
CCCCOc1ccccc1NC(=O)c1scc2c1OCCO2 | x | 13* | x | x | 5
CC1=NN(c2ccccc2)C(=O)C1N=Nc1ccc(C)cc1 (stereo not drawn) | x | 5 | x | x | x
COc1cccc(/C=C(/C(=O)OCC(=O)NC2CCCCCCC2)c2ccccc2)c1 | -37 | 13* | 2 | -0.17 | 5
O=C(N/N=C/c1ccc(Cl)cc1)C(=O)N1CCCCCC1 | x | 0 | x | x | x
CC(=O)c1cccc(NC(=O)Cn2nc(-c3ccc(Cl)cc3)ccc2=O)c1 | x | 0 | x | x | x
Cc1ccccc1NC(=S)NCCC(c1ccccc1)c1ccccc1 | 36 | 12* | -8 | -0.82 | 3
CN(C[C@@H](CC1CCCCC1)N(C[C@H](Cc1ccccc1)N(CCc1ccccc1)N=O)N=O)N=O | x | 14* | x | x | 4
Cc1cc(C)cc(NC(=O)c2cnn(-c3ccccc3)c2C2CCNCC2)c1 | x | 0 | x | x | x
O=C(Cc1ccccc1)Nn1c(-c2ccccc2)nc2ccccc2c1=O | -1 | 2 | 6 | -0.02 | x
COc1ccc(NC(=O)c2cc(S(=O)(=O)N3CCOCC3)cs2)cc1 | x | 6 | x | x | x
COc1ccc(CN2CCNC(=O)C2CC(=O)N2CCCCO2)cc1OC (stereo not drawn) | x | 0 | x | x | x
Cc1nc(NC(=O)c2cc3c(C)nn(-c4ccccc4)c3s2)sc1C(=O)Nc1ccccc1 | -22 | 2 | -19 | -0.46 | x
COc1ccc(C(=O)COC(=O)C(CCSC)NS(=O)(=O)c2ccc(Cl)cc2)cc1 (stereo not drawn) | -18 | 15* | 20 | -0.9 | 1
C=CCn1c(SCc2csc(C)n2)nc2sc3c(c2c1=O)CCCCC3 | -39 | 17* | -13 | -0.24 | 3
Cn1[nH]c(C(F)(F)F)c(C=Nc2ccc(Cl)cc2)c1=O | x | 0 | x | x | x
COC(=O)C(Sc1nc(C)cc(C)c1C#N)c1ccccc1 (stereo not drawn) | -54 | 12* | -4 | -1.1 | 1
COc1ccc(C)cc1S(=O)(=O)N(CC(=O)NCc1ccc(Cl)cc1)Cc1ccccc1 | -56 | 12* | 15 | -1.4 | 2
CCCCCCNC(=O)c1cc(-c2ccco2)nc2ccccc12 | -47 | 13* | x | -1.1 | 2
SMILES | Yeast growth inh | RAM inhibit | Yeast life ext | SDO1 yeast rescue | RAM efflux-def
COc1ccc(CCc2nnc(CCC(=O)N(C)Cc3ccnc4ccccc34)o2)cc1 | x | 2 | x | x | x
CN(Cc1ccccc1)S(=O)(=O)c1ccccc1[N+](=O)[O-] | x | 2 | x | x | x
CCN(CC(O)CON=C1c2ccccc2-c2ccccc21)S(=O)(=O)c1ccc(Cl)cc1 (stereo not drawn) | -20 | 20* | 8 | -0.06 | 4
O=C(/C=C/c1cccc(C(F)(F)F)c1)Nc1cccc(C(F)(F)F)c1 | -42 | 12* | -9 | -1.8 | 2
CCN(CC)S(=O)(=O)c1cccc(-c2nnc(SCCCC(=O)c3ccccc3)o2)c1 | -30 | 12* | 3 | -1.9 | 3
O=S(=O)(c1ccccc1)N1CCN=C1SCc1ccc(Cl)c(Cl)c1 | -58 | 12* | -1 | -1.1 | 2
CCOCCCNC(=O)/C(C#N)=C/c1ccc(-c2ccc(S(=O)(=O)N3CCOCC3)cc2)o1 | -27 | 12* | 0 | 0.34 | 3
COc1ccc(CNCC(=O)Nc2ccccc2-n2cccc2)cc1 | x | 0 | x | x | x
CC(C)c1nnc(SCC(=O)N2CCN(C(=O)c3ccco3)CC2)n1N | x | 0 | x | x | x
COc1cccc(NC(=O)COC(=O)/C=C/c2ccc(Cl)cc2Cl)c1 | -20 | 7 | -5 | -0.21 | x

High-throughput results deposited in PubChem BioAssay by several laboratories.
